The conditions of series [1]: with PLAC–PEG polymer, compared with PPD colloids; cited from earlier work.
Series [2] is described as follows: Critical aggregation concentration. In kind it is physicochemical. Put shortly: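 Colloids were formulated in PBS with 0.01% UP80 and 10 μM of a cholesteryl BODIPY FRET pair (FL C12 donor, 542/563 C11 acceptor; 0.875:0.125) added to the drug stock. They were diluted 10-fold into PBS or serum media and read by fluorescence (excitation 490 nm, acceptor emission 575 nm). Dye-free comparison was by DLS scattering intensity (830 nm laser, 158° detector).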

On to `CC(=O)O[C@@]12CO[C@@H]1C[C@H](O)[C@@]1(C)C(=O)[C@H](O)C3=C(C)[C@@H](OC(=O)[C@H](O)[C@@H](NC(=O)OC(C)(C)C)c4ccccc4)C[C@@](O)([C@@H](OC(=O)c4ccccc4)[C@H]21)C3(C)C` [docetaxel], for which, in series [1], the drug loading entry was “significantly lower drug loading”.

Regarding `C[C@]12CC[C@@H]3c4ccc(O)cc4C[C@@H](CCCCCCCCC[S+]([O-])CCCC(F)(F)C(F)(F)F)[C@H]3[C@@H]1CC[C@@H]2O` (stereo partly shown) [fulvestrant], the “measured CAC with or without BODIPY dyes” value in series [2] (PBS, fluorescence versus light scattering methods) is “no difference”. The “critical aggregation concentration (CAC)” value in series [2] (protein-free media, light scattering (Figure S3)) is given as “low micromolar”; in series [2] (serum-containing media, colloids with 10 μM BODIPY FRET pair, 0.01% UP80, diluted 10-fold, fluorescence intensity), “increased with serum content”.

Source of the values: article PMC6474797 (ACS chemical biology, 2019).
